Jurkat viability: cytotoxic compounds reducing Jurkat cell viability. 1.2% of 56,000 active. Jurkat E6.1 viability, ATP luminescence, 48 h. inhibition, % at 4 µM;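 active = inhibition above the mean inhibition of all tested compounds plus 3 SD, cut at about 28% in these data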
HUVEC prolif 384: inhibitors of human endothelial cell proliferation | HUVEC proliferation, CellTiter-Glo luminescence, 72 h; active compounds read low | AID 648 | viability, % at 10 µM (by protocol) | 1.1% of 86,000 active;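 active = viability at or below 30%; inactive = viability above 30%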;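 also: 100% = median luminescence of DMSO-only cell control wells on each plate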
E coli WT exp: growth inhibitors of E. coli BW25113 wild type | growth inhibition, % at 100 µM | AID 710 | OD600 absorbance | 0.15% of 98,000 active;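 active = growth inhibition above about 50% at one test dose, limit read from the data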;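 also: growth measured after 20 h incubation at 37 °C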
H69AR inhibit: growth inhibitors of human H69AR lung tumor cells | H69AR lung tumor viability, ATP luminescence, 72 h; active compounds read low | viability, % at 10 µM | 6% of 85,000 active;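 active = viability at or below 40%; inactive = viability above 40%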;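 also: multidrug resistant small cell line overexpressing MRP-1 efflux transporter; 100% = mean luminescence of untreated control wells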
tolC growth inh: growth inhibitors of E. coli BW25113 tolC mutant; OD615; growth inhibition, % at 10 µM (by protocol); 2.2% of 65,000 active;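 active = growth inhibition at or above a cutoff equal to the mean over every tested compound plus 3 SD, cut at about 60% in these data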;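 also: growth measured after 20 h incubation at 37 °C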
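Assay system: tolC-deleted E. coli BW25113. Medium: kanamycin-containing LB broth (50 µg/mL). Dosing: 10 µM final, single dose. Timing: bacterial growth with compound for 20 h at 37 °C. Detection: A615 absorbance measurement. Read-out basis: growth inhibition in percent.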
Lung fibro prol: blocks proliferation of human lung fibroblasts; 1.1% of 85,000 active; AID 719; LL 47 human lung fibroblast viability, ATP luminescence; active compounds read low; viability, % at 10 µM;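 active = viability at or below 50% in the single dose screen; inactive = viability above 50%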;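 also: compound exposure lasted 72 h before the ATP readout; 100% = median luminescence of untreated cell-only wells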
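Material: human LL 47 lung fibroblast cells; quantity: 1,150 cells/well; medium: IMEM plus 15% FBS; doses: 0.1% DMSO in all compound wells; timing: overnight attachment after seeding, then 72 h compound exposure at 37 °C; detection: CellTiter-Glo luminescence; measure: % viability of median cell-only signal; controls: cell-only wells, no compound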
* hit, by the source's call; nt = no result given. An excerpt weighted towards active compounds, which were near 6.4% of everything screened.

SMILES	Jurkat viability	HUVEC prolif 384	E coli WT exp	H69AR inhibit	tolC growth inh	Lung fibro prol
Cc1nn(-c2ccccc2)c2c1C1(C(=O)N(C)c3ccccc31)C(C#N)=C(N)O2 (configuration not stated)	0	90	-7	42	2	93
COCCn1c(COc2ccc(C)cc2)nc2ccccc21	-1	101	8	96	28	106
COc1ccc2c(=O)c3c(=O)n(Cc4ccco4)c(-c4ccccc4)nc3oc2c1	-5	100	-12	82	14	101
O=C1c2[nH]nc(-c3ccccc3O)c2C(c2ccc(F)cc2)N1Cc1ccco1 (configuration not stated)	4	79	0	1.8*	100*	92
O=C(CCCCn1c(=O)c2ccccc2n(CC(=O)Nc2ccc(F)cc2)c1=O)NCc1ccco1	10	85	-1	89	-18	94
CC(C)n1cc(/C=C2/SC(=O)N(CC(=O)Nc3ccc4c(c3)OCO4)C2=O)c2ccccc21	nt	nt	-7	nt	nt	nt
Cc1nn(C)c(Oc2ccc(Cl)cc2)c1C(=O)Nc1ccc(F)cc1F	nt	nt	-8	nt	nt	nt
O=C1CC(c2cccnc2)c2cc3c(cc2N1)OCO3 (configuration not stated)	2	55	6	96	-12	102
CCN(CC)CCNC(=O)c1cn(CC)c2ccc(S(=O)(=O)N(C)C)cc2c1=O	0	100	4	92	-3	91
CCOC(=O)c1c(NC(C)=O)sc2c1CCC(C=O)=C2Sc1ccccc1	nt	32	5	4.6*	nt	18*
CC(C)CC(=O)c1c[nH]c(C(=O)NCCCn2ccnc2)c1	nt	nt	8	nt	nt	nt
CC(C)(C)C1CCC2(CC1)C(C#N)=C(SCC(=O)NC1CCCCC1)NC(=O)C2C#N (configuration not stated)	5	44	2	9.6*	75*	82
O=C1CC(=C2c3ccccc3-c3ccccc32)C(=O)N1CCCCN1CCN(c2ccccc2)CC1	nt	79	nt	53	nt	96
Cc1cccc(-n2c(N)c(C(=O)NCCN3CCOCC3)c3nc4ccccc4nc32)c1	5	81	-4	32*	10	100
Cc1[nH]n2c(=O)cc(C(C)C)nc2c1-c1ccccc1	-11	58	-7	14*	54	66
COc1ccc(OC)c(C(C)NC(=O)c2ccco2)c1 (configuration not stated)	40*	85	-2	22*	0	100
COc1cccc(-c2nnc(NC(=O)C(C)C)o2)c1	nt	97	9	81	nt	99
COc1ccc(NC(=O)c2cc(CN3C(=O)c4ccccc4C3=O)ccc2OC)cn1	25	62	-4	17*	4	nt
CCOC(=O)c1c(NC(C)=O)sc2c1CCCNC2=O	8	92	-11	64	10	91
Cc1ccc(Nc2nc(N)nc(CN3CCCCCC3)n2)c(C)c1	-7	99	11	85	1	101
CCOC(=O)C1=C(C)N=c2s/c(=C3/C(=O)Nc4ccccc43)c(=O)n2C1c1ccc(C)cc1 (configuration not stated)	nt	3.2*	nt	1.8*	nt	88
Cc1cc(N2CCCC2=O)c(N)cc1N	-6	97	-2	103	-10	89
O=C1c2[nH]nc(-c3ccccc3O)c2C(c2cccc(Cl)c2)N1CC1CCCO1 (configuration not stated)	6	71	6	21*	88*	91
O=C(/C=C/c1ccc(OC2CSC2)cc1)c1ccccc1	nt	nt	-2	nt	nt	nt
Cc1cc(NC(=O)COc2cccc(Oc3ccccc3)c2)no1	50*	nt	-3	nt	-7	nt
SMILES	Jurkat viability	HUVEC prolif 384	E coli WT exp	H69AR inhibit	tolC growth inh	Lung fibro prol
CCc1ccc(CN2CCN(C(=O)c3cccc(OC)c3OC)CC2)cc1	nt	89	nt	76	nt	90
CC1CCCC(n2c(=S)[nH]c3ccccc3c2=O)C1C (configuration not stated)	nt	72	-8	22*	nt	90
CCOC(=O)N1CCN(C(=O)c2ccccc2-c2ccccc2)CC1	79*	62	nt	19*	-7	68
CC1=C(C#N)C(Nc2ccc(Cl)cn2)(C(F)(F)F)C(=O)N1 (configuration not stated)	nt	91	1	94	nt	94
c1ccc2c(c1)[nH]c1c(N3CCCC3)ncnc12	33*	90	32	86	45	102
COc1cc2c(cc1NC(=O)CN1CCN(S(=O)(=O)c3ccccc3F)CC1)oc1ccccc12	nt	40	-10	40*	nt	67
Cn1nc(C(=O)Nc2cccc(C(F)(F)F)c2)c2ccccc2c1=O	nt	nt	-7	nt	nt	nt
COC(=O)C1=C(C)N=c2s/c(=C/c3ccoc3)c(=O)n2C1c1ccccc1 (configuration not stated)	nt	94	-12	92	11	99
CCC(Sc1nncn1C)C(=O)Nc1ccccc1OC (configuration not stated)	5	102	-1	98	-10	104
CCSc1nnc(NC(=O)c2nc(-c3ccccc3)n(-c3ccccc3)n2)s1	3	92	-8	72	78*	98
CC(C)NC(=O)c1onc(CSc2cccc(Cl)c2)c1C(=O)O	nt	nt	-11	nt	nt	nt
Cc1ccc(N=CC2=C(O)CC(c3ccco3)CC2=O)cc1 (configuration not stated)	nt	95	-4	98	nt	104
Cc1ccc(NC2=NCC(=O)N2C2CCCC2)c(C)c1	nt	105	nt	108	nt	104
CC(=O)c1c(C)n([O-])c2ccc(C)cc2[n+]1=O	15	94	53*	79	72*	106
CCCCCNC(=O)c1ccc2c(=O)[nH]c3c(C(=O)NCC4CCCO4)sc(=S)n3c2c1 (configuration not stated)	9	63	-5	87	100*	96
O=C(COc1nnnc2ccccc12)N1CCCc2ccccc21	2	91	1	86	3	103
Cc1ccc(-c2nc3ccccn3c2NC(=O)c2ccco2)cc1	nt	83	nt	107	nt	103
Cc1ccc2c3c1C1(C(=O)N3C(C)(C)CC2C)C(C#N)=C(N)Oc2cc(O)ccc21 (configuration not stated)	-6	32	-3	85	97*	88
O=C(CSc1nc(-c2ccco2)cc(C(F)(F)F)n1)Nc1ccc2c(c1)OCO2	29*	68	nt	24*	11	90
Cc1cc2c3c(c1)C1(C(=O)N3C(C)(C)CC2C)C(C#N)=C(N)Oc2cc(O)ccc21 (configuration not stated)	2	59	0	50	68*	98
CN1CCCN(C(c2ccccc2)c2ccc(Cl)cc2)CC1 (configuration not stated)	nt	77	nt	25*	8	65
O=C(COC(=O)c1cncc(Br)c1)NCCC1=CCCCC1	-6	99	8	92	9	97
Cc1nnc(C)n1/N=C/c1cc(Br)ccc1O	2	nt	8	nt	-10	nt
CCCCn1c(NC(=O)c2ccccc2)nc2ccccc21	4	70	15	14*	31	48*
Cc1ccc(-c2cc(NC(=O)CCl)n(-c3ccccc3)n2)cc1	nt	9.6*	-3	0.9*	nt	3.3*
CCCCN(CCCC)S(=O)(=O)c1ccc(C(=O)Nc2nnc(CSC)o2)cc1	3	nt	8	nt	99*	nt
CCC(=O)Nc1cccc(-c2cnc3ccccc3n2)c1	nt	107	4	77	nt	103
O=C(/C=C/c1c(Cl)cccc1Cl)n1cccn1	nt	90	nt	26*	nt	93
